Results from ChEMBL document CHEMBL3124834, “Development of tag-free photoprobes for studies aimed at identifying the target of novel Group A Streptococcus antivirulence agents” (Bioorg Med Chem Lett, 2014).
pIC50: −log10 of the molar value.

How the values were obtained:
Streptokinase = molecular target: T1, Streptokinase (Streptococcus pyogenes, UniProt P96471); assay: Inhibition of Streptococcus pyogenes UMAA2616 streptokinase assessed as plasmin activity in human plasma after 24 hrs by colorimetric analysis
T1 sequence (P96471 whole entry): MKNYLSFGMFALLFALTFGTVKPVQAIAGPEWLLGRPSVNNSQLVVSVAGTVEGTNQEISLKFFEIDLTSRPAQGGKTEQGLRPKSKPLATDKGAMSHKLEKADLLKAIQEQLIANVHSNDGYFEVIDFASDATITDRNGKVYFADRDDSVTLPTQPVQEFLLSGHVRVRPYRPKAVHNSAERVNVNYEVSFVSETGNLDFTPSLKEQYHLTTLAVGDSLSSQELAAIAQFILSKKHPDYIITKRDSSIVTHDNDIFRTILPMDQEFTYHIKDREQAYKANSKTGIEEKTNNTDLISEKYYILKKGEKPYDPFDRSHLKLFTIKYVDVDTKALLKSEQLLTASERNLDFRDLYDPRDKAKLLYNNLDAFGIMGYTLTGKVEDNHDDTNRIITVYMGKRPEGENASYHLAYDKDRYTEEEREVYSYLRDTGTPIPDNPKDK
Method in brief: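 GAS culture grown 24 h with test compound (5 μM for ratio data); culture supernatant mixed with human plasma and resulting plasmin activity read as turnover of plasmin-specific chromogenic substrate at A405. Reported as SK activity relative to DMSO-treated control culture; IC50 taken as concentration giving 50% of maximal inhibition of SK expression; ± standard deviation.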

Streptococcus pyogenes = assay: Growth inhibition of Streptococcus pyogenes UMAA2616 at 50 uM after 24 hrs relative to control; assay type: organism-based
[1] = molecular target: T2, Streptokinase (Streptococcus pyogenes) (UniProt P96471); assay: Inhibition of Streptococcus pyogenes UMAA2616 streptokinase assessed as plasmin activity in human plasma at 5 uM after 24 hrs by colorimetric analysis relative to control
T2 sequence (whole entry): T1 sequence (P96471 whole entry)
Method in brief: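 GAS cultures incubated 24 hours with 5 μM compound. Culture supernatant was mixed with human plasma, and the resulting plasmin activity was followed by turnover of a plasmin-specific chromogenic substrate, read as absorbance at 405 nm. Value is the activity of the treated culture divided by that of a DMSO-treated control culture, ± standard deviation.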

Compound | pIC50 (Streptokinase) | T/C (Streptococcus pyogenes) | T/C [1]
C#CCOCCSc1nc2c(c(=O)n1CC=C)C(C)(C)Cc1ccc(N=[N+]=[N-])cc1-2 | 6.72 | 0.98 | 0.3
C#CCOCCSc1nc2c(c(=O)n1CC=C)C(C)(C)Cc1cc(C(=O)c3ccccc3)ccc1-2 | 5.42 | 0.94 | 0.51
C#CCOc1ccc2c(c1)CC(C)(C)c1c-2nc(SCCC2(C)N=N2)n(CC=C)c1=O |  | 1.02 | 0.89
C#CCSc1nc2c(c(=O)n1CC=C)C(C)(C)Cc1cc(C(=O)c3ccccc3)ccc1-2 |  | 1.09 | 0.77
C=CCn1c(SCC)nc2c(c1=O)C(C)(C)Cc1ccc(OC)cc1-2 | 5.89 | 0.73 | 0.1
C#CCOCCOc1ccc2c(c1)CC(C)(C)c1c-2nc(SCCC2(C)N=N2)n(CC=C)c1=O |  | 1.01 | 0.71
C#CCSc1nc2c(c(=O)n1CC=C)C(C)(C)Cc1cc(OCCC3(C)N=N3)ccc1-2 |  | 0.96 | 1.07
C#CCOCCSc1nc2c(c(=O)n1CC=C)C(C)(C)Cc1cc(OCCC3(C)N=N3)ccc1-2 | 6.48 | 1.07 | 0.49
